The values below come from ChEMBL document CHEMBL3351863, “Optimization of 2-phenyl-pyrimidine-4-carboxamides towards potent, orally bioavailable and selective P2Y(12) antagonists for inhibition of platelet aggregation” (Bioorg Med Chem Lett, 2014).

A short description of data set [1]: Lipophilicity, logD of the compound. Format: physicochemical. To be noted: octanol/water.
For another data set, the target named is P2Y purinoceptor 12 (Homo sapiens, UniProt Q9H244). The data set is described as follows: Displacement of [3H]-2-methyl-thio-adenosine 5'-diphosphate from human recombinant P2Y12 expressed in CHO cell membranes by scintillation counting method. Put shortly:
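CHO cells expressing recombinant P2Y₁₂ receptors, incubated with tritium-labeled 2-methyl-thio-adenosine 5'-diphosphate plus test compound; IC₅₀ from displacement curves, each point in triplicate; reference compound run with every compound set, and set re-analyzed if its IC₅₀ fell outside pre-set 95% confidence interval.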
A general note: Displacement assays read how much labelled ligand stays bound in the presence of the test substance.

The nature of data set [2]: Cmax in Wistar rat at 10 mg/kg, po. It counts as ADME, organism-based. Details: dose 10 mg/kg, route oral. To be noted: Wistar, in vivo. Put shortly:
(§1)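 Rats dosed by iv infusion at 1 mg/kg (n = 2) or orally at 10 mg/kg (n = 3); plasma levels measured, limit of quantification ca. 1 ng/mL.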

The nature of data set [3]: Oral bioavailability in Wistar rat at 10 mg/kg. It counts as ADME, organism-based. To be noted: Wistar, in vivo. Put shortly: as §1
Data set [4] is described as follows: Clearance in Wistar rat at 1 mg/kg, iv. To be noted: in vivo. Format: ADME, organism-based. Details: dose 1 mg/kg, route intravenous. Put shortly: as §1
Data set [5] can be described thus: Potency shift, ratio of IC50 for inhibition of ADP-induced platelet aggregation in human platelet rich plasma to IC50 for displacement of [3H]-2-methyl-thio-adenosine 5'-diphosphate from human recombinant P2Y12 expressed in CHO cell membranes.
A short description of data set [6]: Half life in Wistar rat at 1 mg/kg, iv or 10 mg/kg, po. It counts as ADME, organism-based. To be noted: in vivo. In outline: as §1
The nature of data set [7]: Volume of distribution at steady state in Wistar rat at 1 mg/kg, iv or 10 mg/kg, po. Format: ADME, organism-based. To be noted: in vivo, read-out: Vdss. Put shortly: as §1
Data set [8] deals with Platelet. Nature of the data set: Inhibition of ADP-induced platelet aggregation in human platelet rich plasma by in-vitro light transmission aggregometry assay. It counts as functional. Put shortly:
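Human platelet-rich plasma incubated with compound, aggregation induced by 3 µM ADP and read by light transmission aggregometry; IC₅₀ derived from concentration–response curve.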

Data set [9] in a line: AUC in Wistar rat at 10 mg/kg, po. Also noted: dose 10 mg/kg, route oral. To be noted: Wistar, plasma. It counts as ADME, organism-based, Plasma. Put shortly: as §1
For the next data set, the target named is Cytochrome P450 2D6 (Homo sapiens, UniProt P10635). Nature of the data set: Inhibition of CYP2D6 in human liver microsomes assessed as reduction in dextromethorphan-O demethylation. Format: ADME. (In general: Microsomes from liver hold many membrane-bound enzymes, among them those of drug oxidation.)
Data set [10] has as its system Platelet. Nature of the data set: Inhibition of ADP-induced platelet aggregation in human platelet rich plasma assessed as remaining activity at 500 nM by in-vitro light transmission aggregometry assay. Format: functional. In outline: (§2)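 Light transmission aggregometry in human platelet-rich plasma; compound incubated, aggregation triggered with 3 µM ADP; remaining activity (RA) recorded at a single compound level (1000, 500 or 100 nM).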

Data set [11] is described as follows: Solubility in basic pH. It counts as physicochemical.
Data set [12] deals with T1, Cytochrome P450 3A4 (Homo sapiens, UniProt P08684). Nature of the data set: Inhibition of CYP3A4 in human liver microsomes assessed as reduction in testosterone 6beta-hydroxylation. It counts as ADME.
For data set [13], the system named is Liver microsome. The data set is described as follows: Metabolic stability assay in rat liver microsomes assessed as parent drug disappearance at 1 uM after 20 mins by HPLC and mass spectrometry method. It counts as ADME.
In data set [14] the test system is Platelet. Nature of the data set: Inhibition of ADP-induced platelet aggregation in human platelet rich plasma assessed as remaining activity at 100 nM by in-vitro light transmission aggregometry assay. Format: functional. Put shortly:
as §2

The target in another data set is Cytochrome P450 2C9 (Homo sapiens, UniProt P11712). Nature of the data set: Inhibition of CYP2C9 in human liver microsomes assessed as reduction in diclofenac 4'-hydroxylation. Format: ADME.
Data set [15] in a line: Solubility in neutral pH. It counts as physicochemical.
The target of data set [16] is T1, Cytochrome P450 3A4. The data set is described as follows: Inhibition of CYP3A4 in human liver microsomes assessed as reduction in midazolam 1'-hydroxylation. It counts as ADME.
Data set [17] relates to Liver microsome. The data set is described as follows: Metabolic stability assay in human liver microsomes assessed as parent drug disappearance at 1 uM after 20 mins by HPLC and mass spectrometry method. It counts as ADME.
For data set [18], the target named is Voltage-gated inwardly rectifying potassium channel KCNH2 (Homo sapiens, UniProt Q12809). Nature of the data set: Inhibition of human ERG expressed in HEK cells by patch-clamp assay. It counts as cell-based. To be noted: hek293. Background: The patch-clamp technique gives a direct electrical read-out from membranes.

A value given as a limit tells only on which side of the number the result lay.

Sequence of P2Y purinoceptor 12 (Q9H244 whole entry): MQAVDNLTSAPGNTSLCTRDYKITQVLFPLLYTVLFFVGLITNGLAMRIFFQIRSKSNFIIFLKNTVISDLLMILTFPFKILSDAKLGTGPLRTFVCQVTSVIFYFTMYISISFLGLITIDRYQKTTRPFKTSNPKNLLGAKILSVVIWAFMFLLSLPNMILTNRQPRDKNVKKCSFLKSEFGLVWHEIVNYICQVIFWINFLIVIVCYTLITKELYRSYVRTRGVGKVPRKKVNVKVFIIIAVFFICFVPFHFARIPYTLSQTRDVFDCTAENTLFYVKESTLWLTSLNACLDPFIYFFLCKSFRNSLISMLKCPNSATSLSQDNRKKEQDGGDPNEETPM
T1 sequence (P08684 whole entry): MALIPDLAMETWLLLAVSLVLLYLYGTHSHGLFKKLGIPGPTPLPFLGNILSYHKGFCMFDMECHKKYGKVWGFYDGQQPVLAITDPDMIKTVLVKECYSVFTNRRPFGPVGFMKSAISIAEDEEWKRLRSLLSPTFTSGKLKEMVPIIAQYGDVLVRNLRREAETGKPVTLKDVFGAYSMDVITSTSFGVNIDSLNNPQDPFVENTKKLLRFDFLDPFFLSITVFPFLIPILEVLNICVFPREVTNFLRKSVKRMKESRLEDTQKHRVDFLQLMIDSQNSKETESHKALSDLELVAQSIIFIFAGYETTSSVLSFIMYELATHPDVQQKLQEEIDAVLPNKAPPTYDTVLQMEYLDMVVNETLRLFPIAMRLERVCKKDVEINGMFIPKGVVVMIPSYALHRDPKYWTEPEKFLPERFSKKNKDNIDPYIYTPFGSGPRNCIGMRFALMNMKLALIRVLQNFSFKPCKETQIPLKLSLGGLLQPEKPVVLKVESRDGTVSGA
Sequence of Cytochrome P450 2C9 (P11712 whole entry): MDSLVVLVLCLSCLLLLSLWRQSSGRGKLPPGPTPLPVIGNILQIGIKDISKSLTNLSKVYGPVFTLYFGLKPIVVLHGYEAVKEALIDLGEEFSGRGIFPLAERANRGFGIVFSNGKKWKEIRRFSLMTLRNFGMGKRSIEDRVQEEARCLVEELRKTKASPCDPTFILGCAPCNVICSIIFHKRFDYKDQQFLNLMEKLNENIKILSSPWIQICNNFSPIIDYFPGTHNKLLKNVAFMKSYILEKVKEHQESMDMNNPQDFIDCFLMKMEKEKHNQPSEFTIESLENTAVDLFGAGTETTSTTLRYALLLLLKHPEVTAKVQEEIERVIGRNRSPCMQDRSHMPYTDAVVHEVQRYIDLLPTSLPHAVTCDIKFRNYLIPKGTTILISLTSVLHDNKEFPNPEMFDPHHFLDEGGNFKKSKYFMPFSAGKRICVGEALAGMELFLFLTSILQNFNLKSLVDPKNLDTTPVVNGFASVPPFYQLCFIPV
Sequence of Voltage-gated inwardly rectifying potassium channel KCNH2 (Q12809 whole entry): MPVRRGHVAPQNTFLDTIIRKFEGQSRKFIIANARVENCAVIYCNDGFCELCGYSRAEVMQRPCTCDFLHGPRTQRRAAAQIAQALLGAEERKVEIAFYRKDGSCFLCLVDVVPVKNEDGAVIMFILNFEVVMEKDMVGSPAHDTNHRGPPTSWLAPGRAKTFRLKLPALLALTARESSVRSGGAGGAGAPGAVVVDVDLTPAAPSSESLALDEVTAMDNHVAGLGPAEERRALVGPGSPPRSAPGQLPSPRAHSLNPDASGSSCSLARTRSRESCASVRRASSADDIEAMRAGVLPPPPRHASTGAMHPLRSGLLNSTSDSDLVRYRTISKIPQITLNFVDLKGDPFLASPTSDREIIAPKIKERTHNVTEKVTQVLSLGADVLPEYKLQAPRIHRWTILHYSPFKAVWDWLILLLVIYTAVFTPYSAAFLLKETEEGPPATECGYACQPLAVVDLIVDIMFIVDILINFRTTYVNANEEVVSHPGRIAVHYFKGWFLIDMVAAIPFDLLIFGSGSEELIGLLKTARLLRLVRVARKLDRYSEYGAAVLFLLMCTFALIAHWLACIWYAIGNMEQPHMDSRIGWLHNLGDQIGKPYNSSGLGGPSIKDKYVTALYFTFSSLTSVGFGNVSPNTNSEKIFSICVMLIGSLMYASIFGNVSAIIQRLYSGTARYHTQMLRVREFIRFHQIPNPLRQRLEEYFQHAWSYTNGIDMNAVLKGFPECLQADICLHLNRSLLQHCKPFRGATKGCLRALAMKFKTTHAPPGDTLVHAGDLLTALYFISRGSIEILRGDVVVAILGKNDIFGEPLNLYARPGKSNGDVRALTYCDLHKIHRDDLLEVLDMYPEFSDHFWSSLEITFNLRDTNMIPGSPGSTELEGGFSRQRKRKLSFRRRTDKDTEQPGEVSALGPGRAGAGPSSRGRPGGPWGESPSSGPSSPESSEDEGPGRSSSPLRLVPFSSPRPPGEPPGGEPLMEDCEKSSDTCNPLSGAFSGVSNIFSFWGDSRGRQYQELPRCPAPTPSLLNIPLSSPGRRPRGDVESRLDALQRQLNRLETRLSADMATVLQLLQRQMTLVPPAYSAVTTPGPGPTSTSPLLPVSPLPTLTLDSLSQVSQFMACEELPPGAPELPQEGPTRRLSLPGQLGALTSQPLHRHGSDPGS
Sequence of Cytochrome P450 2D6 (P10635 whole entry): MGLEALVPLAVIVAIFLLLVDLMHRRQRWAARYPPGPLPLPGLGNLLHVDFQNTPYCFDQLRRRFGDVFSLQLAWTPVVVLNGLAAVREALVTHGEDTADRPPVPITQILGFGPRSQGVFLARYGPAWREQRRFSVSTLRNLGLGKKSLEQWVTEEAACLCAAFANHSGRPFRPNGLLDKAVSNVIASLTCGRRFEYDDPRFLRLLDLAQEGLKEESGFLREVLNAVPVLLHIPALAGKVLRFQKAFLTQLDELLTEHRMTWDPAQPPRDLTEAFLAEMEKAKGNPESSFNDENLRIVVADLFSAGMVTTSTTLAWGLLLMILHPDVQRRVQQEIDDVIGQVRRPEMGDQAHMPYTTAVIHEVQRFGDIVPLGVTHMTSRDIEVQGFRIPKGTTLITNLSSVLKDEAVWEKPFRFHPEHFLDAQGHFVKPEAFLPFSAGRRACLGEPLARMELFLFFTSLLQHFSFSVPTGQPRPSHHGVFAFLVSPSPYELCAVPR

The logD is the decadic logarithm of the distribution of all forms, ionised or not, between an organic phase and buffer at a given pH. A lower logD goes with a more hydrophilic compound. A word on the IC50: it is the concentration that inhibits the measured activity by half. Broadly, the Cmax is the peak of the concentration-time curve. A word on the bioavailability: it is dose-corrected exposure relative to a reference, in per cent. By clearance is commonly meant the volume of plasma or blood freed of the substance per unit of time. A higher clearance goes with efficient removal. The half-life is the time needed for the level to fall by half in the phase considered. A higher half-life goes with slow loss. In general, AUC refers to the area under the concentration-time curve, a measure of exposure. Low values mean low exposure, high ones high exposure. For `CCCCOC(=O)N1CCN(C(=O)[C@H](CCC(=O)O)NC(=O)c2cc([C@H]3C[C@@H]3COC)nc(-c3ccccc3)n2)CC1`, the logD in [1] stood at 1.9. For the same compound, the figures for the IC50 at P2Y purinoceptor 12 and with Platelet [8] (platelet) were 4.8 nM and 31 nM, respectively. Moreover, the concentration in data set [2] peaked (Cmax) at 7620 nM. Besides, in data set [3], the bioavailability is 33%. The same compound showed a clearance in [4] of 17 mL/min/kg. Also, the “Ratio IC50” value in data set [5] is reported as 6.4. The compound also showed a half-life in data set [6] of 120 min. Besides, in [7], the Vd turned out to be 0.4 L/kg. The same compound yielded an AUC in [9] of 6 µM·h.
With `CCOC(=O)N1CCN(C(=O)[C@H](CCC(=O)O)NC(=O)c2cc(N3CC[C@H](OC)C3)nc(-c3ccccc3)n2)CC1`, the “inhibition (INH)” value (at Cytochrome P450 2D6; on Cytochrome P450 3A4 [12]; on Cytochrome P450 2C9; at Cytochrome P450 3A4 [16]; in data set [18]) was “Not Active” each time. The Activity was below 30% with Platelet [10] and below 70% in the data set on Platelet [14]. Further, the solubility result in data set [11] and in data set [15] was “soluble” each time. The Stability entry with Liver microsome [13] and with Liver microsome [17] was “Stable” throughout. Further, the IC50 was found to be 16 nM at P2Y purinoceptor 12 and 32 nM with Platelet [8] (Homo sapiens, Platelet, Plasma). The Cmax in data set [2] is 683 nM. This compound also yielded a bioavailability in data set [3] of 8%. This compound also registered a clearance in data set [4] of 36 mL/min/kg. Besides, the “Ratio IC50” value in data set [5] is on record as 2. For the same compound, the half-life in data set [6] was 37.8 min. The Vd in data set [7] was 1.8 L/kg. The AUC in [9] was 0.638 µM·h.
For `CCOC(=O)N1CCN(C(=O)[C@H](CCC(=O)O)NC(=O)c2cc([C@@H]3C[C@H]3COC)nc(-c3ccccc3)n2)CC1`, the “inhibition (INH)” value (at Cytochrome P450 2D6; on Cytochrome P450 3A4 [12]; at Cytochrome P450 2C9; at Cytochrome P450 3A4 [16]; in [18]) was “Not Active” each time. Further, the Activity with Platelet [10] is recorded as 30%. Moreover, the solubility entry in data set [11] and in data set [15] was “soluble” in each case. The Stability result with Liver microsome [13] and with Liver microsome [17] was “Stable” each time. This compound also had a logD in [1] of 0.8. Moreover, the half-inhibitory concentration (IC50) on P2Y purinoceptor 12 turned out to be 43 nM; with Platelet [8] (Homo sapiens, Platelet, Plasma) it was 589 nM. This compound also came in with a Cmax in data set [2] of 2820 nM. Further, in data set [3], the bioavailability worked out at 11%. Besides, in [4], the clearance was determined as 14 mL/min/kg. Also, the “Ratio IC50” value in data set [5] is reported as 14. The compound also had a half-life in data set [6] of 33 min. For the same compound, the Vd in [7] turned out to be 0.3 L/kg. For the same compound, the area under the curve (AUC) in [9] worked out at 2.31 µM·h.
